T1: DCNL5^P (DCNL5 PONY domain) (Homo sapiens, UniProt Q9BTE7)
T1 sequence (Q9BTE7 46-232 limits assumed): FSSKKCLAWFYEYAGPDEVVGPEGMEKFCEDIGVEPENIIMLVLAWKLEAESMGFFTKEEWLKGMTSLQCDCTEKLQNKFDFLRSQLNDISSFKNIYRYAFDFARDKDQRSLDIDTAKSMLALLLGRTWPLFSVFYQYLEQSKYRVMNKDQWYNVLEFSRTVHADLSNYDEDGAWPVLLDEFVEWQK

T2: DCNL4^P (DCNL4 PONY domain) (Homo sapiens, UniProt Q92564)
T2 sequence (Q92564 101-287 limits assumed): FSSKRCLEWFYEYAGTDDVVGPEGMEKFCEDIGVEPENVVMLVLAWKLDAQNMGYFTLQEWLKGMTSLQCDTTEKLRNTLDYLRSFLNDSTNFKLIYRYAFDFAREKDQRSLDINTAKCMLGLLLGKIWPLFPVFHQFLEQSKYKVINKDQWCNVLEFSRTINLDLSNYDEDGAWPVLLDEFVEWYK

B1: UBE2F^NAc: N-terminally acetylated human UBE2F, NEDD8 E2, expressed in insect cells (protein)
chain: MLTLASKLKRDDGLKGSRTAATASDSTRRVSVRDKLLVKEVAELEANLPCTCKVHFPDPNKLHCFQLTVTPDEGYYQGGKFQFETEVPDAYNMVPPKVKCLTKIWHPNITETGEICLSLLREHSIDGTGWAPTRTLKDVVWGLNSLFTDLLNFDDPLNIEAAEHHLRDKEDFRNKVDDYIKRYAR
modifications: N-terminal methionine retained and N-terminally acetylated; left off: His tag, C-terminal, state not stated
B2: unacetylated UBE2F: UBE2F prepared in E. coli as SUMO fusion, unacetylated N-terminal Met (protein)
chain: B1 chain
modifications: left off: SUMO, N-terminal, cleaved

Assays:
[1] = target: UBE2F^NAc, N-terminally acetylated UBE2F (human) (UniProt Q969M7); assay: ITC
[2] = target: T1, DCNL5^P (DCNL5 PONY domain); assay: ITC binding to DCNL5 PONY domain; details: full-length UBE2F protein, pH 7.0, 16 °C
In short: (§1)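 Buffer-matched by NAP-5 desalting into 25 mM HEPES, 125 mM NaCl, 1 mM BME, pH 7.0. N-terminally acetylated UBE2F in cell at 100 µM final, 16 °C. PONY domain (1 mM) injected as 2.5 µl, 5 s injections at 3 min intervals. Heats and Kd from fits of integrated data. At least two independent runs; values from one run.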

[3] = target: T2, DCNL4^P (DCNL4 PONY domain); assay: ITC binding to DCNL4 PONY domain; details: full-length UBE2F protein, pH 7.0, 16 °C
In short: as §1

[4] = target: DCNL1^P (DCNL1 PONY domain) (Homo sapiens, UniProt Q96GG9); assay: ITC binding to DCNL1 PONY domain; details: full-length UBE2F protein, pH 7.0, 16 °C
DCNL1^P (DCNL1 PONY domain), sequence (Q96GG9 60-248 limits assumed): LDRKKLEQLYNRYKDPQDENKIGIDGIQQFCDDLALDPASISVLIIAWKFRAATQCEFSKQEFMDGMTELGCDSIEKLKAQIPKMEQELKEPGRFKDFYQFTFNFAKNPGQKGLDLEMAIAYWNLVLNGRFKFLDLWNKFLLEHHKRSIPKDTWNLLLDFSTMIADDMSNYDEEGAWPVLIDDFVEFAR
In short: as §1

[5] = target: DCNL2^P (DCNL2 PONY domain) (Homo sapiens, UniProt Q6PH85); assay: ITC binding to DCNL2 PONY domain; details: full-length UBE2F protein, pH 7.0, 16 °C
DCNL2^P (DCNL2 PONY domain), sequence (Q6PH85 60-248 limits assumed): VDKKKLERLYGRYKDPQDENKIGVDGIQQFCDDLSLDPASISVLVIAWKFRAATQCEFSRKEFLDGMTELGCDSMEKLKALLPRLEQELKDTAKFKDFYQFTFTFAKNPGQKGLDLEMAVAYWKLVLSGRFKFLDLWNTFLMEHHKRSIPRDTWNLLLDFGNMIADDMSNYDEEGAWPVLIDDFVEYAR
In short: as §1

Molecule | fold decrease in binding against DCNL3^P [1] | Kd [2] | Kd [3] | also measured
DCNL1 PONY domain (DCNL1^P) (from UniProt Q96GG9 62-259) (domain or fragment) | 5 fold | – | – | –
DCNL3 PONY domain (DCNL3^P) (from UniProt Q8IWE4 86-304) (domain or fragment) | – | – | – | Kd [1]: 1000 nM
DCNL2 PONY domain (DCNL2^P) (from UniProt Q6PH85 62-259) (domain or fragment) | 5 fold | – | – | –
B1 | – | too high for us to measure | too high for us to measure | fold decrease in binding relative to DCNL3^P [4]: 5 fold; fold decrease in binding relative to DCNL3^P [5]: 5 fold
B2 | – | could not measure binding | could not measure binding | binding (ITC) [4]: could not measure binding; binding (ITC) [5]: could not measure binding
